Assay results of several laboratories.
Compare with care: the assays were run in different laboratories.
RET M918T: Proto-oncogene tyrosine-protein kinase receptor Ret (RET, Homo sapiens, UniProt P07949, M918T)
RET: Proto-oncogene tyrosine-protein kinase receptor Ret (RET, Homo sapiens, UniProt P07949)
RET Y791F: Proto-oncogene tyrosine-protein kinase receptor Ret (RET, Homo sapiens, UniProt P07949, Y791F)
RET V804M: Proto-oncogene tyrosine-protein kinase receptor Ret (RET, Homo sapiens, UniProt P07949, V804M)
RET V804L: Proto-oncogene tyrosine-protein kinase receptor Ret (RET, Homo sapiens, UniProt P07949, V804L)

| SMILES | target | read-out | mode | technique | concentration | quantity | result |
| --- | --- | --- | --- | --- | --- | --- | --- |
| C[C@@H]1CCN(c2nccc(-c3cnn4ncccc34)n2)C1 | RET M918T | binding |  |  | 1 µM | remaining binding | 100% |
| Cc1cnc(NC2CCOCC2)nc1-n1cnc(C(=O)NC(CN)c2cc(F)cc(Cl)c2)c1 (centres unmarked) | RET | enzyme activity | inhibitor | radiometric | 1 µM | remaining activity | 111% |
| CO[C@]1(C(=O)N[C@@H](C)c2ccc(-n3cc(F)cn3)nc2)CC[C@H](c2nc(C)cc(Nc3cc(C)[nH]n3)n2)CC1 | Proto-oncogene tyrosine-protein kinase receptor Ret (RET, Homo sapiens, UniProt P07949, L772A) | thermal stability |  | DSF | 10 µM | ΔTm | 11.7 °C |
| CN(C)c1ncc(F)c(-c2cnn3ncccc23)n1 | RET M918T | binding |  |  | 1 µM | remaining binding | 96% |
| COc1cc2ncnc(Nc3ccc(Oc4ccccc4)c(C)c3C)c2cc1OC | RET Y791F | enzyme activity | inhibitor |  | 1 µM | inhibition | 31% |
| CN(CCCC(F)(F)F)c1nccc(-c2cnn3ncccc23)n1 | RET V804M | binding |  |  | 1 µM | remaining binding | 100% |
| N#CCCc1ccc2c(c1)-c1[nH]c3ccc([N+](=O)[O-])cc3c1CC(=O)N2 | RET | cell-free assay |  |  | 0.5 µM | remaining signal | 80.8% |
| COC(=O)c1cccc(NC(=O)Nc2cc(C)c3nc(NC(=O)c4ccccc4)sc3c2)c1 | RET | enzyme activity | inhibitor | radiometric | 10 µM | remaining activity | 103% |
| Cc1cc(NC(=O)c2cccc3cc(-c4cccc5[nH]nc(N)c45)ccc23)ccc1F | RET V804M | enzyme activity | inhibitor |  | 0.1 µM | activity vs control | 117% |
| O=C(Nc1cccnn1)N1CCC(=Cc2cccc(Oc3ccc(C(F)(F)F)cn3)c2)CC1 | RET V804M | cell-free assay |  | competition with immobilised ligand | 1 µM | remaining binding | 100% |
| COc1cc(NC(=O)Nc2cc(OC)c3nc(NC(=O)c4ccccc4)sc3c2)cc(OC)c1 | RET | enzyme activity | inhibitor | radiometric | 0.1 µM | remaining activity | 112% |
| CC/C(=N\NC(=O)NCc1cccc(O)c1)c1ccc(O)c(C)c1O | RET Y791F | enzyme activity | inhibitor |  | 0.1 µM | inhibition | 2.9% |
| Nc1ncnc2occ(-c3ccc(NC(=O)Nc4cc(C(F)(F)F)ccc4F)cc3)c12 | RET M918T | cell-free assay |  |  | 20 µM | remaining signal | 0% |
| COc1ccc2c(c1)O[C@H](c1ccc(OC)c(OC)c1)C[C@@H]2NC(=O)C1(c2ccc3c(c2)OC(F)(F)O3)CC1 | RET V804M | cell-free assay |  | competition with immobilised ligand | 1 µM | remaining binding | 100% |
| COc1cc(-c2cc(-c3ccc(N4CCNCC4)cc3)cnc2N)cc(OC)c1OC | RET V804L | enzyme activity | inhibitor |  | 1 µM | inhibition | 5% |
| COc1ccc(COc2ccc(Cc3cnc(N)nc3N)cc2OC)cc1 | RET | cell-free assay |  |  | 0.5 µM | remaining signal | 108% |
| c1cnn2ncc(-c3ccnc(N4CCC45COC5)n3)c2c1 | RET V804M | binding |  |  | 1 µM | remaining binding | 100% |
| Cc1ccc(Nc2nccc(N(C)c3ccc4c(C)n(C)nc4c3)n2)cc1S(N)(=O)=O | RET | cell-free assay |  |  | 0.5 µM | remaining signal | 25.7% |
| CCCOc1ccc(OC)c(F)c1C(=O)c1ccc(C(=O)N[C@@H]2CNC[C@H]2NC(=O)c2ccc3[nH]ncc3c2)cc1 | RET V804M | enzyme activity | inhibitor |  | 10 µM | remaining activity | 4% |

| SMILES | target | read-out | mode | technique | concentration | quantity | result |
| --- | --- | --- | --- | --- | --- | --- | --- |
| Cc1ccc(NC(=O)Nc2cc3c(cc2Oc2ccccc2)n(C)c(=O)n3C)cc1C | RET | enzyme activity | inhibitor | radiometric | 10 µM | remaining activity | 128% |
| Cc1cc(C)c(-n2ccn3nc(-c4cccnc4)cc23)cc1NC(=O)c1cc(C#N)cc(S(F)(F)(F)(F)F)c1 | RET V804M | cell-free assay |  | competition with immobilised ligand | 0.1 µM | remaining binding | 94.5% |
| CCOC(=O)N1CCN(c2nc(Nc3ccc(C)cc3)c3nn[nH]c3n2)CC1 | RET | enzyme activity | inhibitor | radiometric | 0.1 µM | remaining activity | 128% |
| O=C(N1CCS(=O)(=O)CC1)N1C[C@H](c2ccc(OC(F)(F)F)cc2)C[C@H](c2nc(C3CC3)no2)C1 | RET V804L | cell-free assay |  | competition with immobilised ligand | 1 µM | remaining binding | 99% |
| C=CC(=O)Nc1cc(Nc2nccc(Nc3cc(Cl)c(F)cc3C(C)(C)O)n2)c(OC)cc1N1CC[C@@H](N(C)C)C1 | RET | enzyme activity | inhibitor |  | 1 µM | inhibition | 1% |
| Cc1ccc(NC(=O)Nc2ccc(Nc3cc(-n4ccnc4)nc(C)n3)cc2)c(C)c1 | RET | enzyme activity | inhibitor | radiometric | 10 µM | remaining activity | 68.1% |
| O=C1NC(c2ccccn2)Sc2ccccc21 (centres unmarked) | RET V804M | cell-free assay |  | competition with immobilised ligand | 1 µM | remaining binding | 86% |
| COc1ccc(OC)c(NC(=O)Nc2cc(OC)c3nc(NC(=O)c4ccccc4)sc3c2)c1 | RET | enzyme activity | inhibitor | radiometric | 0.1 µM | remaining activity | 114% |
| CS(=O)(=O)CCNCc1ccc(-c2ccc3ncnc(Nc4ccc(OCc5cccc(F)c5)c(Cl)c4)c3c2)o1 | RET | cell-free assay |  |  | 0.5 µM | remaining signal | 99.8% |
| Cc1cccc(NC(=O)CNC(=O)c2ccccc2NS(=O)(=O)c2ccc3[nH]c(=O)[nH]c3c2)c1C | RET | enzyme activity | inhibitor | radiometric | 10 µM | remaining activity | 85.9% |
| CCS(=O)(=O)c1cc2cc(C[C@](O)(CC(C)(C)c3ccc(F)cc3C(N)=O)C(F)(F)F)[nH]c2cn1 | RET V804L | cell-free assay |  | competition with immobilised ligand | 1 µM | remaining binding | 100% |
| COc1ccc(CN2C3CC2CN(c2ccc(-c4cc(OCC(C)(C)O)cn5ncc(C#N)c45)cn2)C3)cn1 | RET | thermal stability |  | DSF | 10 µM | ΔTm | 9.5 °C |
| Cc1c(NC(=O)c2cc(C(N)=O)nc3cc(F)ccc23)c(C(F)(F)F)nn1Cc1ccc(C(C)(C)C)cc1 | RET V804M | cell-free assay |  | competition with immobilised ligand | 1 µM | remaining binding | 100% |
| CNCc1ccc(-c2cc(-c3nc(-c4ccc(S(=O)(=O)C(C)C)cc4)cnc3N)on2)cc1 | RET | enzyme activity | inhibitor |  | 0.4 µM | inhibition | 22% |
| N[C@H]1CCN(c2nccc(-c3cnn4ncccc34)n2)C1 | RET V804L | binding |  |  | 1 µM | remaining binding | 93% |
| Cc1ccc(C(=O)Nc2ccc(CN3CCN(C)CC3)c(C(F)(F)F)c2)cc1C#Cc1cnc2cccnn12 | RET V804M | enzyme activity |  |  | 23.5 nM | remaining activity | 8.4% |
| CCOCCn1cc(C(=O)Nc2ccc(-n3nc(-c4cccnc4)cc3C(F)(F)F)cn2)ccc1=O | RET | cell-free assay |  | competition with immobilised ligand | 1 µM | remaining binding | 83% |
| COc1ccnn2ncc(-c3ccnc(N(C)C)n3)c12 | RET | binding |  |  | 1 µM | remaining binding | 100% |
| COCC(=O)Nc1cc(C(=O)NCc2ccc(C)c(F)c2)cc2ncn(CCc3ccccc3)c12 | RET | enzyme activity | inhibitor | radiometric | 0.1 µM | remaining activity | 133% |
